Assay outcomes from PubChem BioAssay.
Rpn11 block – Rpn11 (PSMD14) deubiquitinase inhibitors, primary screen, biochemical, fluorescence polarization, uHTS; 360,000 tested, 0.59% active; inhibition, % at 20 µM; human 26S proteasome, Ub4-pepOG fluorescence polarization; 20S core pre-blocked with epoxomicin;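 active = inhibition at 20 µM, scaled to each plate's controls, above about 33%, limit read from the data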
DNMT1 block – human DNMT1 methyltransferase inhibitors, primary screen, biochemical, molecular beacon, fluorescence, HinP1I cleavage, uHTS; inhibition (reported as % activation of signal), % at 10 µM; AID 588458, 2011; 360,000 tested, 0.83% active; in the data active = inhibition above about 50%
LMPTP block – LMPTP phosphatase inhibitors, primary screen, biochemical, fluorescence intensity, uHTS. Low molecular weight phosphotyrosine protein phosphatase (Homo sapiens), P24666. recombinant LMPTP-A, OMFP fluorogenic substrate. inhibition, % at 20 µM. 360,000 tested, 0.22% active;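 active = compounds that cut the enzyme signal by at least half of the control window in the single-dose screen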;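 note: plate controls were DMSO wells with enzyme plus substrate for no effect and substrate without enzyme for full effect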
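Test system: LMPTP-A, protein tyrosine phosphatase of low molecular weight; Input: 0.625 nM enzyme; Incubation: 50 min dark incubation at room temperature; Signal: endpoint fluorescence intensity from OMFP dephosphorylation; Read-out basis: % inhibition versus control wells.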
Scp-1 inhibitor – Scp-1 phosphatase inhibitors, primary screen, biochemical, colorimetric, uHTS | Carboxy-terminal domain RNA polymerase II polypeptide A small phosphatase 1 (Homo … | Recombinant Scp1, phosphopeptide, malachite green phosphate absorbance | inhibition, % at 20 µM | 340,000 tested, 0.88% active | AID 493091, 2011;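 active = inhibition above about 50% at 20 µM, limit read from the data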;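 note: plate controls were DMSO wells with enzyme for no effect and wells lacking enzyme for full effect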
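Material: truncated SCP-1 phosphatase (76-261aa) / Buffer or medium: 50 mM Tris acetate pH 5.5, 0.005% Tween-20, 10 mM MgCl2 / Compound dosing: one concentration, 20 µM, with 1.0% DMSO / Incubation: 45 min room-temperature reaction, 5 min colour, 30 min stabiliser / Detection: colorimetric free-phosphate detection, absorbance 630 nm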
STEP inh – STEP phosphatase inhibitors, primary screen, biochemical, fluorescence intensity, uHTS; AID 588621, 2011; Tyrosine-protein phosphatase non-receptor type 5 (Homo sapiens), P54829; recombinant STEP, OMFP fluorogenic substrate; 360,000 tested, 0.25% active; inhibition, % at 20 µM;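 active = inhibition at 20 µM, scaled per plate between control wells, above about 37%, limit read from the data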;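 note: 0% = DMSO with enzyme and substrate and 100% = substrate only without enzyme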
Target sequence (P54829 whole entry, looked up): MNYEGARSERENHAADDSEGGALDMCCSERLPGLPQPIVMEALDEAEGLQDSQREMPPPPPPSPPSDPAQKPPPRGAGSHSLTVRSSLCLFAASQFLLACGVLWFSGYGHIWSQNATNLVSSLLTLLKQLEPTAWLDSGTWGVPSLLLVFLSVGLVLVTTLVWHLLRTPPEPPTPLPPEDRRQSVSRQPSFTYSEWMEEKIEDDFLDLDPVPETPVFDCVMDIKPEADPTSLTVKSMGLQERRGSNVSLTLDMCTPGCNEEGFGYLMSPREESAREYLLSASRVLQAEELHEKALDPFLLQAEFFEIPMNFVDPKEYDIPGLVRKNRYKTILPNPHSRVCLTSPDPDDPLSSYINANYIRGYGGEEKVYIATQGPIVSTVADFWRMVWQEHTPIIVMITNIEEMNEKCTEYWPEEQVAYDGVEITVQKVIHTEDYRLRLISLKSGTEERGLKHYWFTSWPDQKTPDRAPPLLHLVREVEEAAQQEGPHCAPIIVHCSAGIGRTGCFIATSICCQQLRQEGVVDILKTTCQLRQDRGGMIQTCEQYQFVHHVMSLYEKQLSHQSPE
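Material: STEP (striatal-enriched tyrosine phosphatase) enzyme, cell-free | Medium: 50 mM Bis-Tris pH 6.0 with 2.5 mM DTT and 0.005% Tween 20 | Read-out: Percent inhibition scaled to no-enzyme and uninhibited-enzyme controls, plate-pattern corrected | Signal: Fluorescence read at 480 nm ex / 540 nm em | Times: 20 min reaction, room temperature, in the dark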
Beacon interf DR – spectral interference with molecular beacon fluorescence, dose response, artefact control for DNMT1 inhibitor project, biochemical, fluorescent molecular beacon; shares compounds with DNMT1 block; 200 tested, under 10 active; spectral interference counter-screen; AID 602382, 2012; IC50, µM; call rule not given here
DNMT1 confirm – DNMT1 methyltransferase inhibitor retest, confirmation, biochemical, molecular beacon, fluorescence, single concentration; AID 602385, 2012; inhibition, % at 10 µM; shares compounds with DNMT1 block; DNMT1 molecular beacon HinP1I cleavage; 2,300 tested, 8% active;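 active = average inhibition of at least 30% in the single-concentration confirmation test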
DNMT1 interf – counter-screen for DNMT1 inhibitors: spectral interference; DNMT1 molecular beacon spectral interference counterscreen, fluorescence 485/520; shares compounds with DNMT1 block; 2,300 tested, 1% active; activation (fluorescence interference), % at 10 µM; AID 602387;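 active = activation of at least 30% at 10 µM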;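 note: DNMT1 catalytic domain with a HinP1I cleavage step and a FAM/dabcyl DNA beacon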
Active calls of the source: *; / = not tested or not shown. The list is not random: actives were taken first. Their share in the collection is about 2%.

SMILES	Rpn11 block	DNMT1 block	LMPTP block	Scp-1 inhibitor	STEP inh	DNMT1 confirm	DNMT1 interf	others
CCOC(=O)CCCCC(=O)c1[nH]c(=O)[nH]c1CSc1nnc2c3ccccc3n(C(C)C)c2n1	13	-6	0	-1	3	/	/
Cc1cccc(-c2nnn3c2nc(NCCc2ccc(S(N)(=O)=O)cc2)c2ccccc23)c1	11	42	40	3	0	/	/
CC[C@]12c3[nH]c4cc(CCC(=O)N(C)C)ccc4c3CCN1C(=O)[C@@H](CC(=O)NCc1cccc(C(F)(F)F)c1)C[C@@H]2C(=O)N1CCN(C(=O)c2ccco2)CC1	0	53*	-2	4	3	3	3
Cc1cc(C)c(NC(=O)CSc2nc(COc3ccccc3)nc3ccccc23)c(C)c1	4	70*	0	-4	1	0	-7
O=C(/C=C/c1ccc2c(c1)OCO2)NCCS(=O)(=O)N1CCN(c2ccccc2)CC1	-2	71*	1	/	4	6	4
Cc1c(Cl)cnc(NC(=O)COC(=O)C2CC3CCCC(C2)C3=O)c1Cl (stereo unspecified)	4	3	-1	-1	2	/	/
CC(c1ccccc1)N1C(=O)c2cccnc2C1=O (stereo unspecified)	2	1	-3	-5	-1	/	/
Cc1ccnc(NC(=O)CCC(=O)N(CC(=O)NCCc2ccccc2)c2ccc(F)cc2)c1	3	2	1	-3	3	/	/
CCOc1ccccc1OCCOCCOc1c(Cl)cccc1Cl	-7	9	1	-10	2	/	/
O=C(/C=C/c1ccc(Cl)cc1Cl)N1CCN(c2ccccc2[N+](=O)[O-])CC1	2	92*	7	-14	4	1	-2
NC(=O)c1sc2nc3c(c(-c4ccco4)c2c1N)CCC3	-11	75*	2	0	5	12	12
Cc1ccc(C)c(SCC(=O)NC(=O)NC2CCCC2)c1	2	74*	1	-1	-1	2	3
O=C1CCCC(O)=C1C(C#Cc1ccccc1)C1=C(O)CCCC1=O	0	-6	2	0	3	/	/
COc1cc(OC)c2ccc(=O)oc2c1C(CCN1CCOCC1)c1ccc2c(c1)OCO2 (stereo unspecified)	-11	61*	-1	1	-1	4	2
O=C(N/N=C/c1ccco1)c1cccc(S(=O)(=O)Nc2ccccc2Cl)c1	-4	56*	5	35	2	2	2
COc1ccc2c(c1)N(C)/C(=C1/SC(=NCc3ccccc3)N(c3ccccc3)C1=O)S2	/	53*	-2	9	-1	3	0
COC(=O)c1ccc(NC(=O)c2cn(-c3cccc(C)n3)cn2)cc1	5	-21	-3	-2	-8	/	/
CC1(C)CC=CC(COC(=O)c2ccccc2C(=O)O)C1 (stereo unspecified)	-3	4	-2	2	1	/	/
O=C(Cc1ccccc1)Nc1cccc(N2CCCC2)c1	18	78*	16	-11	-1	1	3
Cn1cccc1CC(=O)N/N=C/c1cc([N+](=O)[O-])ccc1Cl	4	1	2	-5	1	/	/
CN(Cc1ccccc1)C(=O)c1ccccc1N(C)S(=O)(=O)c1ccccc1	-4	2	-1	-5	-1	/	/
Cc1c(C)c2c(OCC(=O)Nc3cccnc3)cc3c(c2oc1=O)CCC(C)(C)O3	11	55*	1	-1	5	1	2
O=C(Cc1cccc(NC(=O)C2CCCN(C(=O)C3CCCC3)C2)c1)Nc1cccc(C(=O)N2CCOCC2)c1 (stereo unspecified)	1	4	-2	-4	-2	/	/
CC(=NNC(=O)COc1cccc(C)c1)c1cccnc1	1	80*	-1	-6	-2	1	1
Cc1ccc(-c2[nH]ncc2/C=N/n2c(COc3ccccc3)nc3ccccc3c2=O)cc1	1	67*	1	-8	-1	3	5
SMILES	Rpn11 block	DNMT1 block	LMPTP block	Scp-1 inhibitor	STEP inh	DNMT1 confirm	DNMT1 interf	others
CSc1ccccc1NC(=O)c1cc(-c2cccnc2)nc2ccc(Br)cc12	5	56*	4	4	7	0	-5
CCCN(C(=O)c1ccc([N+](=O)[O-])c(C)c1)c1c(N)n(Cc2ccccc2)c(=O)[nH]c1=O	2	4	0	-8	2	/	/
CCC(=O)Nc1cc(OC)c(NC(=S)Nc2ccccc2CC)cc1OC	-3	0	-1	/	0	/	/
O=C(CSc1nc2ccccc2c2nc3ccccc3n12)NCc1ccco1	3	71*	6	25	2	15	1
COc1ccc(N(CC(=O)NCCSCc2ccco2)S(=O)(=O)c2ccccc2)cc1	-5	76*	1	-13	1	4	5
O=C(NCC1CC1)c1csc([C@@H]2O[C@H](CO)[C@H](O)[C@H](O)[C@H]2O)n1	-5	4	2	/	-2	/	/
CCc1nc2ccc(C(=O)NCc3ccc4c(c3)OCO4)cn2c1N(C)Cc1ccc(OC)cc1	2	-1	4	/	3	/	/
Nc1ccc(S(=O)(=O)Nc2nccs2)cc1N=Nc1ccccc1[N+](=O)[O-]	4	77*	9	7	-1	80*	-3	Beacon interf DR=>99
COCCN(C(=O)c1cc2c(s1)CCC2)c1c(N)n(CC(C)C)c(=O)[nH]c1=O	-38	61*	6	46	4	7	5
NS(=O)(=O)c1ccc(NC(=O)COc2cccc3ccccc23)cc1	2	-11	2	-8	1	/	/
COc1cc(CO)c(OC)c([N+](=O)[O-])c1	-1	2	-1	-6	-2	/	/
Cc1nc2ccc(C(=O)N/N=C/c3ccccc3O)cc2[nH]1	-2	1	0	-5	13	/	/
COc1ccc(NC(=O)CSc2ccc3c4c(cccc24)C(=O)c2ccccc2-3)cc1	-57	61*	3	-7	0	5	1
COc1ccc(COc2ccc3c(C)cc(=O)oc3c2)cc1	-3	0	0	-16	2	/	/
CCN(CC)C(=O)c1ccc2c(=O)n(Cc3ccc4c(c3)OCO4)c(=S)[nH]c2c1	-64	2	0	-17	1	/	/
O=C1Nc2cc3c(cc2C1=O)sc1ccccc13	7	-32	12	14	1	/	/
